Holding throughout (format): functional, cell-based
Experiment [1] can be described thus: (§1) Cytotoxicity against human PC3 cells after 72 hrs by XTT assay. The following applies: PC-3, 72 h. Summed up: (§2)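 Compounds in DMSO (5-100 µg/ml, final DMSO <0.2%) were added for 72 h. XTT was then added (4 h, 37°C) and formazan read at 492 nm. IC50 is the 50% viability drop versus vehicle. Three experiments, five wells each, mean ± SEM.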
Background: Tetrazolium dyes change colour on reduction, which living cells bring about.

The next experiment relates to LNCaP. The experiment in a line: Cytotoxicity against human LNCAP cells after 72 hrs by XTT assay. Summed up:
as §2

The nature of experiment [2]: (§3) Cytotoxicity against rat MAT-LyLu cells after 72 hrs by XTT assay. The following applies: MAT-Ly-Lu. Summed up:
as §2

Another experiment relates to PC-3. The description is as §1. Summed up: as §2
The next experiment concerns MAT-Ly-Lu. The description is as §3. Summed up: as §2

≈ marks a conversion by molar mass, not a printed value.

With `COc1ccc(OC)c(N2C3=C(C(=O)CCC3)[C@]3(O)C(=O)c4ccccc4[C@]23O)c1`, the IC50 (in experiment [1]; in the experiment with LNCaP; in experiment [2]) was > 100 µg/mL each time.

Take `O=C1CCCC2=C1[C@]1(O)C(=O)c3ccccc3[C@]1(O)N2c1ccc(Cl)cc1` (racemic): the figures for the half-maximal inhibitory concentration (IC50) (in experiment [1]; in the experiment on LNCaP; in experiment [2]) were 67.9 µg/mL (≈ 178 µM), 79.2 µg/mL (≈ 207 µM) and > 100 µg/mL, respectively. Further, the inhibition entry with PC-3, with LNCaP and with MAT-Ly-Lu was “Dose-dependent effect” each time.

Consider `CC1(C)CC(=O)C2=C(C1)N(c1ccc(Cl)cc1)[C@@]1(O)c3ccccc3C(=O)[C@@]21O` (racemic), for which the IC50 is 76.6 µg/mL (≈ 187 µM) in experiment [1], 66.2 µg/mL (≈ 162 µM) in the experiment with LNCaP and > 100 µg/mL in experiment [2]. The inhibition entry in the experiment with PC-3, in the experiment with LNCaP and with MAT-Ly-Lu was “Dose-dependent effect” in each case.

On to `O=C1CCCC2=C1[C@]1(O)C(=O)c3ccccc3[C@]1(O)N2c1ccc(Cl)c(Cl)c1` (racemic), for which the IC50 in experiment [1] came to 47.8 µg/mL (≈ 115 µM); in the experiment on LNCaP, 53.9 µg/mL (≈ 130 µM); in experiment [2], 75.2 µg/mL (≈ 181 µM). In addition, the inhibition entry in the experiment on PC-3, with LNCaP and in the experiment on MAT-Ly-Lu was “Dose-dependent effect” throughout.

`COc1ccccc1N1C2=C(C(=O)CCC2)[C@]2(O)C(=O)c3ccccc3[C@]12O` (racemic): the IC50 (in experiment [1]; in the experiment with LNCaP; in experiment [2]) was > 100 µg/mL each time.

On to `COc1cccc(N2C3=C(C(=O)CCC3)[C@]3(O)C(=O)c4ccccc4[C@]23O)c1` (racemic), for which the IC50 (in experiment [1]; in the experiment on LNCaP; in experiment [2]) was > 100 µg/mL in each case.

In the case of `COc1ccc(N2C3=C(C(=O)CCC3)[C@]3(O)C(=O)c4ccccc4[C@]23O)cc1` (racemic), the half-maximal inhibitory concentration (IC50) (in experiment [1]; in the experiment on LNCaP; in experiment [2]) was > 100 µg/mL throughout.

Turning to `COc1ccc(N2C3=C(C(=O)CCC3)[C@]3(O)C(=O)c4ccccc4[C@]23O)c(OC)c1` (racemic), the concentration for half-maximal inhibition (IC50) (in experiment [1]; in the experiment on LNCaP; in experiment [2]) was > 100 µg/mL each time.

`COc1ccc(N2C3=C(C(=O)CCC3)[C@]3(O)C(=O)c4ccccc4[C@]23O)cc1OC` (racemic): the IC50 (in experiment [1]; in the experiment with LNCaP; in experiment [2]) was > 100 µg/mL each time.

Turning to `COc1cc(N2C3=C(C(=O)CCC3)[C@]3(O)C(=O)c4ccccc4[C@]23O)cc(OC)c1OC` (racemic), the IC50 (in experiment [1]; in the experiment on LNCaP; in experiment [2]) was > 100 µg/mL each time.

As for `Cc1ccccc1N1C2=C(C(=O)CCC2)[C@]2(O)C(=O)c3ccccc3[C@]12O` (racemic), the half-inhibitory concentration (IC50) (in experiment [1]; in the experiment with LNCaP; in experiment [2]) was > 100 µg/mL in each case.

On to `Cc1cccc(N2C3=C(C(=O)CCC3)[C@]3(O)C(=O)c4ccccc4[C@]23O)c1` (racemic), for which the half-maximal inhibitory concentration (IC50) (in experiment [1]; in the experiment with LNCaP; in experiment [2]) was > 100 µg/mL throughout.

As to `Cc1ccc(N2C3=C(C(=O)CCC3)[C@]3(O)C(=O)c4ccccc4[C@]23O)cc1` (racemic), the IC50 (in experiment [1]; in the experiment with LNCaP; in experiment [2]) was > 100 µg/mL throughout.

On to `Cc1ccc(N2C3=C(C(=O)CCC3)[C@]3(O)C(=O)c4ccccc4[C@]23O)c(C)c1` (racemic), for which the half-inhibitory concentration (IC50) (in experiment [1]; in the experiment with LNCaP; in experiment [2]) was > 100 µg/mL throughout.

With `Cc1ccc(C)c(N2C3=C(C(=O)CCC3)[C@]3(O)C(=O)c4ccccc4[C@]23O)c1` (racemic), the IC50 (in experiment [1]; in the experiment on LNCaP; in experiment [2]) was > 100 µg/mL each time.

As for `Cc1ccc(N2C3=C(C(=O)CCC3)[C@]3(O)C(=O)c4ccccc4[C@]23O)cc1C` (racemic), the IC50 (in experiment [1]; in the experiment on LNCaP; in experiment [2]) was > 100 µg/mL throughout.

Turning to `Cc1cc(C)cc(N2C3=C(C(=O)CCC3)[C@]3(O)C(=O)c4ccccc4[C@]23O)c1` (racemic), the concentration for half-maximal inhibition (IC50) (in experiment [1]; in the experiment with LNCaP; in experiment [2]) was > 100 µg/mL throughout.

As for `O=C1CCCC2=C1[C@]1(O)C(=O)c3ccccc3[C@]1(O)N2c1ccc(Br)cc1` (racemic), the IC50 (in experiment [1]; in the experiment on LNCaP; in experiment [2]) was > 100 µg/mL in each case.

As for `COc1ccccc1N1C2=C(C(=O)CC(C)(C)C2)[C@]2(O)C(=O)c3ccccc3[C@]12O` (racemic), the IC50 (in experiment [1]; in the experiment on LNCaP; in experiment [2]) was > 100 µg/mL in each case.

In the case of `COc1cccc(N2C3=C(C(=O)CC(C)(C)C3)[C@]3(O)C(=O)c4ccccc4[C@]23O)c1` (racemic), the IC50 (in experiment [1]; with LNCaP; in experiment [2]) was > 100 µg/mL throughout.

With `COc1ccc(N2C3=C(C(=O)CC(C)(C)C3)[C@]3(O)C(=O)c4ccccc4[C@]23O)cc1` (racemic), the IC50 (in experiment [1]; in the experiment with LNCaP; in experiment [2]) was > 100 µg/mL each time.

Take `COc1ccc(N2C3=C(C(=O)CC(C)(C)C3)[C@]3(O)C(=O)c4ccccc4[C@]23O)c(OC)c1` (racemic): the IC50 (in experiment [1]; in the experiment on LNCaP; in experiment [2]) was > 100 µg/mL throughout.

Regarding `COc1ccc(N2C3=C(C(=O)CC(C)(C)C3)[C@]3(O)C(=O)c4ccccc4[C@]23O)cc1OC` (racemic), the IC50 (in experiment [1]; in the experiment on LNCaP; in experiment [2]) was > 100 µg/mL each time.

Turning to `COc1ccc(OC)c(N2C3=C(C(=O)CC(C)(C)C3)[C@]3(O)C(=O)c4ccccc4[C@]23O)c1` (racemic), the IC50 (in experiment [1]; in the experiment on LNCaP; in experiment [2]) was > 100 µg/mL throughout.

For `COc1cc(N2C3=C(C(=O)CC(C)(C)C3)[C@]3(O)C(=O)c4ccccc4[C@]23O)cc(OC)c1OC` (racemic), the IC50 (in experiment [1]; with LNCaP; in experiment [2]) was > 100 µg/mL in each case.

With `Cc1ccccc1N1C2=C(C(=O)CC(C)(C)C2)[C@]2(O)C(=O)c3ccccc3[C@]12O` (racemic), the half-maximal inhibitory concentration (IC50) (in experiment [1]; in the experiment with LNCaP; in experiment [2]) was > 100 µg/mL in each case.

Regarding `Cc1cccc(N2C3=C(C(=O)CC(C)(C)C3)[C@]3(O)C(=O)c4ccccc4[C@]23O)c1` (racemic), the IC50 (in experiment [1]; with LNCaP; in experiment [2]) was > 100 µg/mL each time.

For the compound `Cc1ccc(N2C3=C(C(=O)CC(C)(C)C3)[C@]3(O)C(=O)c4ccccc4[C@]23O)cc1` (racemic), the IC50 (in experiment [1]; with LNCaP; in experiment [2]) was > 100 µg/mL throughout.

Regarding `Cc1ccc(N2C3=C(C(=O)CC(C)(C)C3)[C@]3(O)C(=O)c4ccccc4[C@]23O)c(C)c1` (racemic), the IC50 (in experiment [1]; with LNCaP; in experiment [2]) was > 100 µg/mL in each case.

On to `Cc1ccc(C)c(N2C3=C(C(=O)CC(C)(C)C3)[C@]3(O)C(=O)c4ccccc4[C@]23O)c1` (racemic), for which the half-inhibitory concentration (IC50) (in experiment [1]; in the experiment on LNCaP; in experiment [2]) was > 100 µg/mL in each case.

As for `Cc1ccc(N2C3=C(C(=O)CC(C)(C)C3)[C@]3(O)C(=O)c4ccccc4[C@]23O)cc1C` (racemic), the IC50 (in experiment [1]; with LNCaP; in experiment [2]) was > 100 µg/mL throughout.

For `Cc1cc(C)cc(N2C3=C(C(=O)CC(C)(C)C3)[C@]3(O)C(=O)c4ccccc4[C@]23O)c1` (racemic), the half-maximal inhibitory concentration (IC50) (in experiment [1]; with LNCaP; in experiment [2]) was > 100 µg/mL throughout.

As to `CC1(C)CC(=O)C2=C(C1)N(c1ccc(Br)cc1)[C@@]1(O)c3ccccc3C(=O)[C@@]21O` (racemic), the IC50 (in experiment [1]; in the experiment with LNCaP; in experiment [2]) was > 100 µg/mL in each case.

For the compound `Cc1cc(N)c2ccccc2[n+]1CCCCCCCCCC[n+]1c(C)cc(N)c2ccccc21` [DEQUALINIUM], the IC50 in experiment [1] came out at 24.6 µg/mL; in the experiment on LNCaP, 4.94 µg/mL; in experiment [2] it was 10.3 µg/mL. The inhibition entry in the experiment on PC-3, in the experiment on LNCaP and in the experiment on MAT-Ly-Lu was “Dose-dependent effect” throughout.

As a reminder, the IC50 is the concentration that gives 50% inhibition. A lower IC50 goes with higher potency.

These data come from ChEMBL document CHEMBL3414540, “Synthesis, crystal structure and effect of indeno[1,2-b]indole derivatives on prostate cancer in vitro. Potential effect against MMP-9” (Eur J Med Chem, 2015).
